Measurements taken from PMC9043999 (Cell Reports Medicine, 2022).

How the values were obtained:
[1] = system: MLD-STZ-induced diabetes in male C57BL6 mice; experiment: MLD-STZ-induced diabetes, wild-type mice; assay type: in vivo, mouse
ERE-GFP MIN6 cells = experiment: ERE-GFP reporter activation, flow cytometry; assay type: cell-based, mouse
Summary of the method: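 MIN6 cells were stably transduced with a lentiviral 4×ERE-driven GFP reporter and selected with puromycin (2 μg/mL). They were kept in phenol-free DMEM with 10% charcoal-stripped FBS for 7 days before and during assays. Test compounds were given overnight at 10−8 M, or in time courses at 10 nM (1 min) or 100 nM (1, 15, 60, 120 min). Percent GFP-positive cells were scored by flow cytometry, gated on vehicle-treated cells.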

human islets [2] = experiment: RPPA phosphoproteins with Ingenuity Pathway Analysis; assay type: cell-based; details: for annotations predicting pathway activation (Z score > 2) / pathways predicting inhibition (Z score < −2): 10^−8 M, 5 min, N = 3 male donors; for most represented biological function: 5 min stimulation (Fig S5)
Summary of the method: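 Islets came from three male human donors and were cultured overnight at 37°C in phenol-red-free RPMI (11 mM glucose, 10% charcoal-stripped FBS). They were treated with test compounds at 10−8 M for 5 min, 30 min or 18 h, against untreated islets. Lysates were twofold serially diluted (5 dilutions), arrayed on slides and probed with 485 antibodies using tyramide amplification and DAB detection. Pathway changes were analysed with IPA Downstream Effects Analysis.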

human islets [3] = experiment: RPPA protein expression with gene ontology enrichment; assay type: cell-based; details: for GO pathways with downregulated proteins / GO pathways with upregulated proteins: adjusted p value < 0.01
Summary of the method: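 Islets from 3 male human donors, cultured overnight at 37°C in phenol-red-free RPMI (11 mM glucose, 10% charcoal-stripped FBS). […] Lysates serially diluted twofold (5 dilutions), arrayed on nitrocellulose, probed with 485 antibodies via tyramide amplification and DAB; expression normalized.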

[4] = system: insulin-deficient diabetes induced by a single high dose of streptozotocin in male and female mice; details: single high dose of STZ; cited from earlier work
GLP-1R = details: target β cells; cited from earlier work

| Compound | index of β cell function (insulin/glucose) ([1]; male C57BL6 mice, 120 μg/kg/day, day 13, vs other treatments) | hyperglycemia ([1]; male C57BL6 mice, 120 μg/kg/day, vs other treatments, n = 10) | increase in percentage of ERE-activated MIN6 cells (ERE-GFP MIN6 cells; 24 h exposure (text; overnight in legend), 10^−8 M (Fig 2D, 2E)) | ERE activation with ER antagonist fulvestrant (ERE-GFP MIN6 cells; E2 after pretreatment with fulvestrant) | increase in percentage of ERE-activated MIN6 cells (ERE-GFP MIN6 cells; E2 alone 1 min, 10 nM (Fig 2F, 2G)) | time to reach the nucleus and activate EREs (ERE-GFP MIN6 cells; MIN6 cells) | level of phosphoproteins and related total proteins (human islets [2]; 5 and 30 min, vs GLP-1 or GLP1-E2) | annotations predicting pathway activation (Z score > 2) (human islets [2]) | pathways predicting inhibition (Z score < −2) (human islets [2]) | most represented biological function (human islets [2]) | level of phosphoproteins (human islets [2]; 18 h, vs GLP-1 or GLP1-E2) | protein expression (human islets [3]; 5 and 30 min) | GO pathways with downregulated proteins (human islets [3]; 18 h) | GO pathways with upregulated proteins (human islets [3]; 18 h) | protein expression (human islets [3]; 18 h, compared to GLP-1- and GLP1-E2-treated islets) | prevention of insulin-deficient diabetes [4] | antidiabetic efficacy at dose ten times lower ([1]; mice, dose ten times lower (12 μg/kg)) | clathrin-mediated endocytosis of GLP-1R (GLP-1R) |
| --- | --- | --- | --- | --- | --- | --- | --- | --- | --- | --- | --- | --- | --- | --- | --- | --- | --- | --- |
| C[C@]12CC[C@@H]3c4ccc(O)cc4CC[C@H]3[C@@H]1CC[C@@H]2O [E2, 17β-Estradiol] | maintenance of the index of β cell function | decrease in hyperglycemia | 4.7 fold | reversed by pretreatment with the ER antagonist fulvestrant | 6.1 fold | ≤ 1 min | heightened level of phosphoproteins and related total proteins at 5 and 30 min | related to cell viability and survival | related to cell death, apoptosis, or necrosis | Cell Death & Survival | decreased in phosphoproteins at 18 h | heightened protein expression at 5 and 30 min | downregulated multiple proteins enriched in pathways involved in apoptosis and inflammation, protein phosphorylation, transcription, and Akt/PI3-kinase | upregulated few proteins enriched in pathways involved in proliferation and response to estrogen | decreased protein expression level at 18 h | prevents insulin-deficient diabetes | – | – |
| glucagon-like peptide-1 [GLP-1] | – | – | – | – | – | – | – | related to cell viability and survival | related to cell death, apoptosis, or necrosis | Cell Death & Survival | – | – | downregulated multiple proteins enriched in pathways involved in apoptosis, cytokine and oxidative stress-related inflammation, protein phosphorylation, Akt/PI3-kinase, and cell cycle | upregulated few proteins enriched in pathways involved in response to cytokines and glycolysis | – | – | not efficient in mice | promotes ligand-activated, clathrin-mediated endocytosis of GLP-1R |
